Assay results gathered from unrelated publications.
Compare with care: the assays were run in different laboratories.
PRKAA2: 5'-AMP-activated protein kinase catalytic subunit alpha-2 (PRKAA2, Homo sapiens, UniProt P54646)
PSMB6: Proteasome subunit beta type-6 (PSMB6, Homo sapiens, UniProt P28072)
CDK1 with cyclin B: Cyclin-dependent kinase 1, with cyclin B (CDK1, Homo sapiens, UniProt P06493)
Stromelysin-2: Stromelysin-2 (Homo sapiens, UniProt P09238)
FAP: Prolyl endopeptidase FAP (FAP, Homo sapiens, UniProt Q12884)

Cc1nn(C)cc1-c1nc2c(N3CCN(Cc4ccc(Cl)cc4)CC3)c(Cl)cnc2[nH]1  remaining binding (PRKAA2; binding; competition with immobilised ligand; 1 µM): 0.9%
C#Cc1n[nH]c2c(-c3cn([C@@H](C)c4ccccn4)c(=O)[nH]c3=O)cc(F)cc12  inhibition (Proto-oncogene tyrosine-protein kinase Src (SRC, Homo sapiens, UniProt P12931); enzyme activity; inhibitor; 0.1 µM): 12.9%
Nc1ccc(-c2nsc(=O)o2)cc1  kinact/KI (PSMB6; enzyme activity; inhibitor): 1.09 M⁻¹ s⁻¹
Cn1cc(-c2cc(F)cc(N3CCn4c(cc5c4CCCC5)C3=O)c2CO)cc(Nc2ccc(N3CCN(C4COC4)CC3)cn2)c1=O  inhibition (CDK1 with cyclin B; enzyme activity; inhibitor; 0.1 µM): 8%
COc1ccc(S(=O)(=O)N(CC(=O)NO)CC(C)C)cc1  inhibition (Stromelysin-2; enzyme activity; inhibitor; 1 µM): 63%
Oc1cc(Br)cc(Br)c1Oc1ccc(Br)cc1Br  Km (Sulfotransferase 1E1 (SULT1E1, Homo sapiens, UniProt P49888); enzyme activity; substrate): 63.2 µM
C#Cc1n[nH]c2c(-c3cn([C@@H](C)c4ccccc4)c(=O)[nH]c3=O)cc(F)cc12  inhibition (CDK1 with cyclin B; enzyme activity; inhibitor; 0.1 µM): 5.9%
Nc1ncc(-c2nc(N3CCOCC3)nc(N3CCOCC3)n2)c(C(F)F)n1  remaining binding (PRKAA2; cell-free assay; competition with immobilised ligand; 10 µM): 91%
CN(C)C(=O)COC(=O)Cc1ccc(OC(=O)c2ccc(NC(=N)N)cc2)cc1  inhibition (Stromelysin-2; enzyme activity; inhibitor; 10 µM): 29%
CSc1sc(C)cc1-c1nsc(=O)o1  kinact/KI (PSMB6; enzyme activity; inhibitor): 0.03 M⁻¹ s⁻¹
CCOC(=O)c1ccc(OC(=O)CCCCCNC(=N)N)cc1  inhibition (FAP; enzyme activity; inhibitor; 10 µM): 29%
Cc1ncc(C)n2nc(/C=C/c3nc(N4CCCC4)cc(N4CCOCC4)n3)nc12  inhibition (C-X-C chemokine receptor type 4 (CXCR4, Homo sapiens, UniProt P61073); cell-free assay; 10 µM): -8%
N#C[C@@H]1CC(F)(F)CN1C(=O)CNC(=O)c1ccnc2ccccc12  inhibition (FAP; enzyme activity; inhibitor; 10 nM): 35%
Cn1cc(-c2cccc(N3CCc4c(sc5c4CC(C)(C)C5)C3=O)c2CO)cc(Nc2ccncn2)c1=O  inhibition (Cyclin-dependent kinase 9, with cyclin K (CDK9, Homo sapiens, UniProt P50750); enzyme activity; inhibitor; 1 µM): 11%
COc1ncccc1-c1cnn2ccc(N3CCN(C(=O)OC(C)C)CC3)nc12  remaining binding (Ankyrin repeat and protein kinase domain-containing protein 1 (ANKK1, Homo sapiens, UniProt Q8NFD2); binding; competition with immobilised ligand; 1 µM): 13%
CCN(CC)CCCC[C@H](NC(=O)[C@H](CC(C)C)NC(=O)[C@H](C)NC(=O)[C@H](Cc1ccccc1)NC(=O)c1ccc(C(C)(C)C)cc1)C(=O)N[C@@H](CO)C(=O)OC  ΔTm (SP140 (Homo sapiens, UniProt Q13342); thermal stability; DSF; 25 µM): 0.07 °C
N=C(N)c1ccc2cc(OC(=O)c3ccc(N=C(N)N)cc3)ccc2c1  inhibition (Dipeptidyl peptidase 4 (DPP4, Homo sapiens, UniProt P27487); enzyme activity; inhibitor; 10 µM): 18%
